Source: PubChem BioAssay (Broad Institute)
Sampled rows, rich in hits. Any-hit rate of the full collection: about 2.9%.
ERAP1 inh – human ERAP1 aminopeptidase inhibitors, primary screen, biochemical, single point, plate reader; 340,000 tested, 0.15% active; Endoplasmic reticulum aminopeptidase 1 (Homo sapiens), Q9NZ08; recombinant ERAP1, Leu-AMC fluorescence, 60 min; inhibition, % at 10.7 µM;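 active means mean replicate inhibition of at least 30%, or all replicates individually reaching that 30% level; inactive means mean below 30% and not every replicate reaching it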;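 further: 0% = neutral control wells and 100% = L-leucinethiol positive control wells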
DENV2 CPE rescue – inhibitors of DENV2 cytopathic effect, primary screen, cell-based, plate reader, single concentration; DENV2-infected cells, cytopathic effect rescue; 350,000 tested, 1.7% active; CPE inhibition, % at 9.99 µM; AID 651640, 2012; in the data active means CPE inhibition above about 20%, passing the limit was not always enough; inconclusive means no clear call, values can overlap the other calls; tested in BHK-21 cells;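 further: 0% = median of neutral control wells and 100% = median of positive control wells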
CAL PDZ FP-1 – CAL PDZ peptide-binding inhibitors, primary screen, biochemical, fluorescence polarization, Cer-tagged CAL PDZ, HTS; Golgi-associated PDZ and coiled-coil motif-containing protein (Homo sapiens), Q9HD26; purified CAL PDZ, TMR-peptide fluorescence polarization, 1 h; inhibition, % at 20 µM; 330,000 tested, 0.02% active; AID 504414, 2011;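 active means highest replicate inhibition of at least 40%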;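 further: plate controls were DMSO neutral control wells for no effect and unlabeled competitor peptide control wells for full effect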
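Material: tagged CAL PDZ protein CerCALP, purified; buffer or medium: sodium phosphate/NaCl buffer pH 7.4 with TCEP, IgG, Thesit; also added: fluorescent TMR peptide probe; schedule: 1 h incubation at room temperature before polarization reading; technique: fluorescence polarization from S- and P-plane intensities, G-factor corrected; control set: unlabelled peptide and DMSO controls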
CAL PDZ FP-2 – untagged CAL PDZ binding inhibitors, primary screen, biochemical, fluorescence polarization, HTS | Golgi-associated PDZ and coiled-coil motif-containing protein (Homo sapiens), Q9HD26 | purified CAL PDZ, TMR-peptide fluorescence polarization, 1 h | inhibition, % at 24.9 µM | 300,000 tested, 0.92% active;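 active means mean inhibition of at least 30% with at least half of replicates also reaching 30%; inconclusive means no clear call, values can overlap the other calls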;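 further: 0% = DMSO neutral control and 100% = excess unlabeled competitor peptide PRC23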
S100A4 inh HTS – inhibitors of S100A4-myosin IIA peptide binding, primary screen, biochemical, fluorescence polarization, TAMRA-MyoIIA peptide; Protein S100-A4 (Homo sapiens), P26447; inhibition, % at 10.7 µM; 360,000 tested, 0.14% active; AID 652163, 2013;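 active means mean inhibition of at least 70% across replicates, with every replicate also reaching that level; inconclusive means mean inhibition reaches 70% but some replicates fall short; inactive means mean inhibition below 70%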
Target sequence (P26447 whole entry, looked up): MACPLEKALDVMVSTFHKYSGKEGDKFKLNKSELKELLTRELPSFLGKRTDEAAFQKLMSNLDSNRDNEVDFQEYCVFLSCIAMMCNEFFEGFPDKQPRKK
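Test system: S100A4 monomer protein. Medium: HEPES buffer with Ca2+, pH 7.2. Reagent: fluorescent myosin IIA peptide, 5 nM. Compound dosing: single-point compound testing. Timing: 5 min between mix addition and reading. Benchmarks: DMSO neutral and TFP positive wells.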
SIRT5 block – SIRT5 desuccinylase inhibitors, primary screen, biochemical, fluorescence imaging, single point, set 5 | Purified SirT5, succinyl-peptide AMC, trypsin-coupled fluorescence | inhibition, % at 15 µM | 330,000 tested, 1.1% active | NAD-dependent protein deacylase sirtuin-5, mitochondrial (Homo sapiens), Q9NXA8 | AID 652115, 2013; in the data active means inhibition above about 15%; inconclusive means no clear call, values can overlap the other calls
Target sequence (Q9NXA8 whole entry, looked up): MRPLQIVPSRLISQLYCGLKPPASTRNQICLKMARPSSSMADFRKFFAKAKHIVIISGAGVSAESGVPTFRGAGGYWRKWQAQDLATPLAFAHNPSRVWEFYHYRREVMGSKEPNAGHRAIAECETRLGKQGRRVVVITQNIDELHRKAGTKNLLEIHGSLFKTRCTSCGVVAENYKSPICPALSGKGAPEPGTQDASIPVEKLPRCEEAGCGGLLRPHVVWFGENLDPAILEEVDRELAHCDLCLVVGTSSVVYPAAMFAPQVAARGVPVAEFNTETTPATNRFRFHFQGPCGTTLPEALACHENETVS
An asterisk follows results filed as active; ! = repeats disagree.

Screening Cc1ccc(S(=O)(=O)N[C@H]2CC[C@H](CCNC(=O)CN3CCOCC3)O[C@H]2CO)cc1 returned ERAP1 inh 1.3, DENV2 CPE rescue 8.0, S100A4 inh HTS -21.3 and SIRT5 block -4.3.
Screening Cc1noc(C)c1NC(=O)N(C)C[C@@H]1Oc2c(NS(=O)(=O)c3ccc(Cl)cc3)cccc2C(=O)N([C@@H](C)CO)C[C@@H]1C returned ERAP1 inh -0.2, DENV2 CPE rescue 2.9, S100A4 inh HTS 10.2 and SIRT5 block 4.2.
`C[C@H]1CCCCO[C@H](CN(C)S(=O)(=O)c2ccccc2)[C@@H](C)CN([C@@H](C)CO)C(=O)c2cc(NS(C)(=O)=O)ccc2O1` gave ERAP1 inh 0.9, S100A4 inh HTS -0.6 and SIRT5 block 0.7.
`C[C@H](CO)N1C[C@H](C)[C@H](CN(C)C(=O)Nc2ccc(F)cc2)Oc2cc(/C=C/c3ccccc3)ccc2S1(=O)=O` gave ERAP1 inh 2.9, DENV2 CPE rescue -8.0, S100A4 inh HTS 6.2 and SIRT5 block 20.8*.
Screening C[C@H]1CN([C@@H](C)CO)C(=O)c2ccccc2-c2ccccc2CO[C@H]1CN(C)C(=O)Nc1ccccc1C(F)(F)F returned ERAP1 inh -1.9, DENV2 CPE rescue 1.5, S100A4 inh HTS 3.4 and SIRT5 block 2.4.
Screening Nc1c(/C=C2/C=CC(=O)C(O)=C2)c(=O)nc2sc(CC(=O)N3CCOCC3)nn12 returned ERAP1 inh 6.5, DENV2 CPE rescue 30.8*, CAL PDZ FP-1 -2.7, CAL PDZ FP-2 -23.8, S100A4 inh HTS -2.9 and SIRT5 block 34.1*.
`CC(=O)N1[C@@H]2c3ccc(C4=CCCC4)c(=O)n3C[C@@H]2[C@@H](CO)[C@@H]1C(=O)N1CCCCC1` gave ERAP1 inh 0.9, DENV2 CPE rescue -3.3, S100A4 inh HTS 6.0 and SIRT5 block -2.6.
For COc1ccccc1C(=O)NC(=S)N1CCCc2ccccc21 the results were ERAP1 inh -2.2, DENV2 CPE rescue 0.1, CAL PDZ FP-1 -0.4, S100A4 inh HTS 5.0 and SIRT5 block 0.7.
Cc1ccc(S(=O)(=O)N[C@@H]2C=C[C@H](CC(=O)N3CCN(c4ccccc4)CC3)O[C@@H]2CO)cc1 was read as ERAP1 inh -0.1, DENV2 CPE rescue 0.2, S100A4 inh HTS -11.8 and SIRT5 block 24.7*.
`NCC[C@H]1CC[C@@H](NS(=O)(=O)Cc2ccccc2)[C@@H](CO)O1` gave ERAP1 inh 0.1, DENV2 CPE rescue 0.4, S100A4 inh HTS 3.3 and SIRT5 block 2.0.
C[C@H](CO)N1C[C@H](C)[C@H](CN(C)C(=O)Nc2cccc(F)c2)Oc2cc(/C=C/c3ccccc3)ccc2S1(=O)=O was read as ERAP1 inh 2.3, DENV2 CPE rescue -8.6, S100A4 inh HTS 7.4 and SIRT5 block 0.1.
`CO[C@H]1CN(C)C(=O)c2ccc(NC(C)=O)cc2OC[C@H](C)N(C(=O)C2CCC2)C[C@@H]1C` gave ERAP1 inh -0.8, DENV2 CPE rescue 30.1*, S100A4 inh HTS -0.4 and SIRT5 block 4.2.
`CO[C@H]1CN(C)C(=O)c2cc(NC(=O)C3CCC3)ccc2OC[C@H](C)NC[C@H]1C` gave ERAP1 inh 2.1, DENV2 CPE rescue -0.8, S100A4 inh HTS -10.4 and SIRT5 block -1.8.
`COc1ccc(NC(=O)c2cc3c(-c4ccc(OC)c(OC)c4)nn(C)c3s2)cc1OC` gave CAL PDZ FP-1 9.9 and CAL PDZ FP-2 55.8*.
`Cn1cnc(S(=O)(=O)N[C@@H]2CC[C@H](CC(=O)N3CCN(c4ccccc4)CC3)O[C@H]2CO)c1` gave ERAP1 inh -0.6, DENV2 CPE rescue 1.9, S100A4 inh HTS -3.5 and SIRT5 block 1.9.
`O=C(Cc1ccccc1F)Nc1cccc(S(=O)(=O)N2CCOCC2)c1` gave ERAP1 inh 1.0, DENV2 CPE rescue 11.2, CAL PDZ FP-1 -1.8, CAL PDZ FP-2 2.5, S100A4 inh HTS -6.6 and SIRT5 block 17.1*.
CCC(=O)N1CC(=O)N2[C@H](CO)[C@H](c3ccc(C#CC4CCCC4)cc3)[C@H]2C1 was read as ERAP1 inh 1.1, DENV2 CPE rescue -2.9, S100A4 inh HTS 136.1* and SIRT5 block -1.5.
Screening COc1cc(C(=O)NNC(=O)c2ccc3c(c2)OCCO3)cc(OC)c1OC returned ERAP1 inh -2.5, DENV2 CPE rescue -11.8, CAL PDZ FP-1 -0.4, CAL PDZ FP-2 92.0* and S100A4 inh HTS -0.1.
Screening CCOC(=O)C1(CCOc2ccccc2)CCN(Cc2ccc(OCCO)cc2)CC1 returned ERAP1 inh 0.3, DENV2 CPE rescue inconclusive, CAL PDZ FP-1 -0.6, S100A4 inh HTS -3.5 and SIRT5 block 21.9*.
COCCNC(=O)c1cc(-c2ccccc2C)n(CC2CC(c3cccc([N+](=O)[O-])c3)=NO2)n1 (centres undefined) was read as ERAP1 inh 3.6, DENV2 CPE rescue 0.8, CAL PDZ FP-1 0.8, CAL PDZ FP-2 3.1, S100A4 inh HTS 0.6 and SIRT5 block -1.2.
Screening Cc1noc(C)c1NC(=O)N(C)C[C@@H]1Oc2ncc(Br)cc2C(=O)N([C@@H](C)CO)C[C@H]1C returned ERAP1 inh -2.5, DENV2 CPE rescue -2.6, S100A4 inh HTS -7.9 and SIRT5 block 30.5*!.
Screening CC(NC(=O)c1c(N)[nH]c(C(=O)c2ccc(Cl)cc2)c1-c1ccc(Br)cc1)c1cccc2ccccc12 (centres undefined) returned ERAP1 inh -2.8, DENV2 CPE rescue 38.8*, S100A4 inh HTS -4.5 and SIRT5 block -1.6.
`CNC(=O)C[C@H]1CC[C@H]2[C@@H](COc3ccc(NC(=O)Nc4c(C)noc4C)cc3C(=O)N2C)O1` gave DENV2 CPE rescue -1.3.
`O=S(=O)(c1cccc(NC(=S)N2CCN(c3ccc(F)cc3)CC2)c1)C(F)F` gave ERAP1 inh 5.8, CAL PDZ FP-1 0.0, CAL PDZ FP-2 4.2, S100A4 inh HTS -21.7 and SIRT5 block 30.0*.
`C[C@H]1CN([C@@H](C)CO)S(=O)(=O)c2ccc(C3=CCCC3)cc2O[C@@H]1CN(C)CC1CCOCC1` gave DENV2 CPE rescue 8.5, S100A4 inh HTS 3.0 and SIRT5 block 6.0.
